Assay results reported in article PMC4766003 (Biomacromolecules, 2015).

Biological target: Concanavalin A (Con A) (Canavalia ensiformis, UniProt P02866)
Experiment: isothermal titration calorimetry, one-site model
Format: binding
Conditions: 100 mM acetate pH 4.6, 1 mM MnCl2, 1 mM CaCl2, 30 mM NaCl, 25 °C; dimeric Con A
How it was run: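 Con A dialysed (10 kDa cutoff) into the assay buffer, with concentration from A280 (A1%,1cm = 12.4, monomer basis). Glycopolymer ligands were dialysed and quantified colorimetrically. Titrant in the same buffer was injected into Con A at 25 °C, stirred at 1000 rpm. Con A 0.42–0.06 mM; polymers 0.338–0.017 mM at 2 s intervals; monomers 7.55–8.03 mM at 4 s intervals. One-site fit floated ΔH, Ka and n.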

Chain of Concanavalin A (Con A) (P02866 30-148 limits assumed): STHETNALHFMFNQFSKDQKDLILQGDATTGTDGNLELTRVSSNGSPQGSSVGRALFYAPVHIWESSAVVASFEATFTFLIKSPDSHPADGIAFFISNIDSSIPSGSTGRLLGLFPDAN
Chain of Concanavalin A (Con A) (P02866 164-281 limits assumed): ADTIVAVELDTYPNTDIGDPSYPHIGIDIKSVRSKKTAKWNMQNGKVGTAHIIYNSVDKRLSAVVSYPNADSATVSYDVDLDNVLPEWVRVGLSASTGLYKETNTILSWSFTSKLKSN

| Substance | Ka (M^-1 × 10^3)^c |
| --- | --- |
| Man-Glc [25b] | 8.56 × 10^3 |
| Man-Man [22b] | 17.3 × 10^3 |
